The list is not random: actives were taken first. Their share in the collection is about 2.7%.
PAFAH2 inh: PAFAH2 enzyme inhibitors, primary screen, biochemical, fluorescence polarization, human | Platelet-activating factor acetylhydrolase 2, cytoplasmic (Homo sapiens), Q99487 | recombinant PAFAH2, FP-rhodamine activity probe | inhibition, % at 3.39 µM | 340,000 compounds, 0.99% hits;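 active means inhibition above the mean over all tested compounds plus 3 SD, cut at about 30% in these data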;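 further: inhibitors block probe labeling of enzyme so polarization drops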
PAFAH1B2 inh: PAFAH1B2 enzyme inhibitors, primary screen, biochemical, fluorescence polarization, human. Platelet-activating factor acetylhydrolase IB subunit alpha2 (Homo sapiens), P68402. recombinant PAFAH1B2, FP-rhodamine activity probe. AID 492953, 2010. inhibition, % at 3.39 µM. 340,000 compounds, 1.2% hits;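 active means inhibition above the mean of all tested compounds plus 3 SD, cut at about 24% in these data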
Target sequence (P68402 whole entry, looked up): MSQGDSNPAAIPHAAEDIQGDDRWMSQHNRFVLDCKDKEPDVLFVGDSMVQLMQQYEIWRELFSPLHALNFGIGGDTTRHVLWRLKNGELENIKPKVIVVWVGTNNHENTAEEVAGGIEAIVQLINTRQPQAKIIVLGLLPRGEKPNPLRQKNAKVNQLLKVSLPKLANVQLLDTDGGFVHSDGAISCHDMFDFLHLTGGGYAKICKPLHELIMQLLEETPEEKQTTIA
pPAFAH inh: pPAFAH enzyme inhibitors, primary screen, biochemical, fluorescence polarization, human. inhibition, % at 3.39 µM. recombinant pPAFAH, FP-rhodamine probe fluorescence polarization. Platelet-activating factor acetylhydrolase (Homo sapiens), Q13093. 330,000 compounds, 1.5% hits;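 active means inhibition above the mean inhibition across the screen plus 3 SD, cut at about 25% in these data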;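 further: inhibitors block binding of the rhodamine activity-based probe so polarization drops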
ASAP1 GAP inh: inhibitors of human ASAP1 ArfGAP activity, primary screen, biochemical, fluorescence polarization; 360,000 compounds, 0.19% hits; Arf-GAP with SH3 domain, ANK repeat and PH domain-containing protein 1 (Homo sapiens), …; ASAP1-stimulated ARF1 GTP hydrolysis, GDP FP detection; AID 624377, 2012; inhibition, % at 16.5 µM; in the data active means inhibition above about 25%
ARFGAP1 inh: inhibitors of rat ARFGAP1 GAP activity, primary screen, biochemical, fluorescence polarization, GDP tracer | inhibition, % at 16.5 µM | Arfgap1-stimulated ARF1 GTP hydrolysis, GDP FP detection | 360,000 compounds, 0.26% hits | ADP-ribosylation factor GTPase-activating protein 1 (Rattus norvegicus), Q62848;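 active means inhibition above a per-plate limit, mean inhibition of low control wells plus 3 SD, cut at about 25% in these data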
Target sequence (Q62848 1-136 limits assumed): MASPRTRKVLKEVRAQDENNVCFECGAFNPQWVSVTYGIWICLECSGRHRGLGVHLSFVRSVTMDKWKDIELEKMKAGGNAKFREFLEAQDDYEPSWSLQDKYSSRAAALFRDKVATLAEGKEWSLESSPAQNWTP
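Replicates: Single well per compound | Assay system: Truncated rat Arfgap1 GAP domain | Control set: No-Arfgap1 wells (100%) versus DMSO full-reaction wells (0%) | Times: Enzyme reaction 120 min at 25 °C after 20 min preincubation | Reagent: Human ARF1(Δ1-17)-GTP substrate | Measured by: Tracer-displacement fluorescence polarization with EDTA stop, 620/688 nm | Measure: Percent inhibition of Arfgap1-stimulated GTP hydrolysis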
PAFAH1B3 FP inh: PAFAH1B3 enzyme inhibitors, primary screen, biochemical, fluorescence polarization, human | Platelet-activating factor acetylhydrolase IB subunit alpha1 (Homo sapiens), Q15102 | recombinant PAFAH1B3, FP-rhodamine probe | inhibition, % at 3.39 µM | 340,000 compounds, 0.28% hits | AID 492972, 2010;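 active means inhibition above the screen-wide average of all tested compounds plus 3 SD, cut at about 25% in these data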
Target sequence (Q15102 whole entry, looked up): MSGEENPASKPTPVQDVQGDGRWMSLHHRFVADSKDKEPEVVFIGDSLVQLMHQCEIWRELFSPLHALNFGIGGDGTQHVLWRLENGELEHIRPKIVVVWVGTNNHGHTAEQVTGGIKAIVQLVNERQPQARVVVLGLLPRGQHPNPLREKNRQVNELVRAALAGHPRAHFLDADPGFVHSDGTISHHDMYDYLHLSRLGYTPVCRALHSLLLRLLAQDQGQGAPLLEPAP
A number is an active result; i = inactive; nt = no result shown.

SMILES	PAFAH2 inh	PAFAH1B2 inh	pPAFAH inh	ASAP1 GAP inh	ARFGAP1 inh	PAFAH1B3 FP inh
C/C(=N/NC(=O)c1ccc(C)s1)c1cccc(NC(=O)COc2ccc(Cl)cc2Cl)c1	i	i	i	i	i	i
COc1ccc(NC(=O)CN(C)CC(=O)N(C)C2(C#N)CCC(C)CC2)cc1 (stereo not given)	i	i	i	i	i	i
COC(=O)[C@]12C[C@H](CC(=O)NCCCN3CCCC3=O)C(=O)N(Cc3ccc4c(c3)OCO4)C1=C[C@H](C(C)(C)C)O[C@@H]2C	nt	nt	nt	i	i	nt
CCc1nc2ccc(C(=O)NCCOc3ccc(OC)cc3)cn2c1N(C)Cc1nccn1C	nt	nt	nt	i	i	nt
CCOc1cc(/C=C(/C#N)c2ccc(F)cc2)ccc1OCc1ccc(C(=O)O)o1	i	32	i	i	i	i
CN(C)CC/C=C1/c2ccccc2COc2ccccc21	nt	nt	i	nt	nt	nt
O=C(Cc1ccc(Cl)cc1)NNC(=O)C(=O)NC1CCCCC1	i	27	i	i	i	i
N#Cc1nc(COc2ccc(Br)cc2)oc1NCCCn1ccnc1	i	25	i	i	i	i
CC1CCCCC1NC(=O)CSc1nnc(COc2ccc(Cl)cc2)o1 (stereo not given)	i	29	i	i	i	i
COC(=O)Cc1ccc(NC(=S)NCc2ccccc2Cl)cc1	i	i	28	i	i	i
Cn1c(O)c(C2=c3ccccc3=NC2=O)[nH]c1=S	i	i	i	i	i	i
O=C(O)c1ccc(CN2C(=O)c3cccc4c([N+](=O)[O-])ccc(c34)C2=O)cc1	i	i	nt	nt	nt	31
COC(=O)[C@]12C[C@H](CC(=O)N3CCCCC3)C(=O)N(CCC3=CCCCC3)C1=C[C@H](C(C)(C)C)O[C@@H]2C	nt	nt	nt	i	i	nt
O=c1[nH]c(/C=C\c2cccc(Cl)c2)nc(O)c1[N+](=O)[O-]	i	33	i	i	i	i
CC(Oc1ccc(Br)cc1)C(=O)NCC(c1cccs1)N1CCOCC1 (stereo not given)	i	27	i	i	i	i
Cc1ccc(S(=O)(=O)N2CCC(=O)N(CCOCc3ccc(Cl)cc3)CC2)cc1	i	i	32	i	i	i
NS(=O)(=O)c1ccc(Nc2nc(-c3ccc(O)cc3O)cs2)cc1	i	i	27	i	i	i
CC(=O)c1ccc(OCCCC(=O)Nc2ccc(S(=O)(=O)N3CCOCC3)cc2)cc1	i	i	i	i	i	i
O=S1(=O)Nc2c(ccc3cccnc23)-c2ccccc21	i	i	27	nt	nt	i
CC(=O)N1CCN(c2ccc(NCc3cccc4ccccc34)cc2)CC1	i	i	30.7	i	i	i
CN(Cc1ccccc1)S(=O)(=O)c1ccc2c(c1)CCC(=O)N2	i	i	i	i	i	i
CCOC(=O)C1=CCN(S(=O)(=O)c2ccc([N+](=O)[O-])cc2)C1c1ccc(C)cc1 (stereo not given)	nt	nt	nt	i	i	nt
Cc1nn(-c2ccccc2)c(C)c1/C=C/C(=O)OCC(=O)Nc1ccc(C(N)=O)cc1	i	i	i	i	i	i
CCOC(=O)Cc1cc(=O)n2[nH]cc(-c3ccc(Cl)cc3)c2n1	i	i	32	i	i	i
CCN(CC)S(=O)(=O)c1ccc(Cl)c(NC(=O)COC(=O)c2c(C)noc2C)c1	i	i	i	i	i	i
SMILES	PAFAH2 inh	PAFAH1B2 inh	pPAFAH inh	ASAP1 GAP inh	ARFGAP1 inh	PAFAH1B3 FP inh
N#Cc1c(SCC(N)=O)nsc1SCc1ccc(Cl)cc1	i	29.7	i	i	i	i
COC/C=C/C1=CC2=CC(=O)C(C)(OC(=O)c3cnc4ccccc4n3)C(=O)C2=CO1 (stereo not given)	nt	nt	55	nt	nt	nt
O=C1NN(c2cccc(Br)c2)C(=O)/C1=C/c1ccc(-c2cc([N+](=O)[O-])ccc2O)o1	47	i	28	nt	nt	31
COc1ccc(N2C(=O)c3n[nH]c(C(C)C)c3C2c2ccc(C)cc2)cc1 (stereo not given)	nt	nt	nt	i	i	nt
CCCCC[C@@H]1C=C(C(=O)O)[C@H](c2ccc(F)cc2)N1S(=O)(=O)c1ccc(C)cc1	i	25.4	i	i	i	i
NC(=O)COC(=O)c1sc2ccccc2c1Cl	i	i	i	i	i	i
CC(=O)C1=C(C)NC(SCC(=O)c2ccc(Cl)cc2Cl)=C(C#N)C1c1ccco1 (stereo not given)	i	i	28	i	i	i
O=C(Cn1cc(C(F)(F)F)ccc1=O)Nc1ccccc1	i	i	i	i	i	i
Cc1c(N2C(=O)c3cccc4cccc(c34)C2=O)cnn1C	i	i	i	i	i	i
Cc1cc(-c2nc3cccnc3s2)ccc1NS(=O)(=O)c1cccs1	i	i	32.7	i	i	i
O=C(NC1CC1)c1ccc(NC(=O)C2CCC2)cc1	i	i	nt	i	i	i
Oc1ccc(N2CCN(C(=S)NCCc3ccccc3)CC2)cc1	i	i	29.3	i	i	i
Cc1nc2oc3c(NCC4CCCO4)ncnc3c2c2c1COC(C)(C)C2 (stereo not given)	i	i	i	i	i	i
CCc1cccc(NC(=O)c2ccc(NS(=O)(=O)c3c(C)noc3C)cc2)c1	i	i	29	i	i	i
Cc1ccc(S(=O)(=O)N2CCCC(C(=O)NCCC3=CCCCC3)C2)cc1 (stereo not given)	i	i	i	i	i	i
Cc1ccccc1S(=O)(=O)N1CCCc2nc(C)c(C)cc21	nt	nt	nt	i	i	nt
CCN(CC)c1ccc(C(=O)OCC(=O)N(C(C)C)C(C)C)cc1	i	i	i	i	i	i
O=C1Nc2ccccc2C1Cc1ccccn1 (stereo not given)	i	i	i	i	i	i
Cc1ccc(CN2CC(C(=O)Nc3nnc(SCc4c(Cl)cccc4Cl)s3)CC2=O)cc1 (stereo not given)	i	i	i	i	i	i
CC(C)c1ccc(C(C)NCCS(=O)(=O)c2ccc(Br)cc2)cc1 (stereo not given)	i	26	i	i	i	i
O=S1(=O)c2ccc(Br)cc2OC2CCCN1C2 (stereo not given)	nt	nt	nt	i	i	nt
N/C(Cc1ccc(Cl)cc1Cl)=N\OC(=O)Cc1ccccc1	i	i	i	i	i	i
CCOC(=O)CN1C(=O)[C@]2(OCCC=C[C@H]2C)c2ccccc21	nt	nt	nt	i	i	nt
N#CC1(C#N)CC(C=O)=C(N)C1(C#N)CC(=O)C12CC3CC(CC(C3)C1)C2 (stereo not given)	i	31	i	i	i	i
O=C1CCN(CCc2ccccc2)CCN1CCSc1ccccc1	i	i	31	i	i	i
CCOC(=O)[C@]12CCC=C1N(CCC1=CCCCC1)C(=O)[C@H](CC(=O)NCc1ccccc1)C2	nt	nt	nt	i	i	nt
Cc1ccc(CCNC(=O)C2CC(c3cccc(F)c3)=NO2)cc1 (stereo not given)	i	28	i	i	i	i
O=S(=O)(c1ccc(Cl)cc1)N1CCC(n2cccc2)CC1	i	29	i	i	i	i
CCCNC(=O)Cn1nc(-c2ccccc2OC)ccc1=O	nt	nt	nt	i	i	nt

From PubChem
